{"source": "paper PMC6032914", "about": "(Clinical Pharmacology in Drug Development, 2018)", "key": {"[1]": {"assay": "Gefitinib pharmacokinetics", "assay_type": "in vivo", "conditions": "human, plasma, oral, Tmax (h), mean (SD), gefitinib 250 mg daily with ficlatuzumab 20 mg/kg"}, "[2]": {"tested_on": "phospho‐c‐Met and phospho‐Akt", "conditions": "NSCLC tumor lysates, alone or in combination; cited from earlier work"}, "HGF": {"molecular_target": "HGF", "conditions": "affinity of ficlatuzumab to HGF; cited from earlier work"}, "Safety and tolerability": {"assay": "Safety and tolerability", "assay_type": "in vivo, human", "conditions": "every 2 weeks, plus gefitinib 250 mg/day"}, "[3]": {"conditions": "cited from earlier work"}, "[4]": {"assay": "Ficlatuzumab serum pharmacokinetics", "assay_type": "in vivo, human"}, "NSCLC xenografts": {"tested_on": "NSCLC xenografts", "conditions": "cited from earlier work"}, "serum HGF": {"tested_on": "serum HGF", "assay": "Serum HGF pharmacodynamic marker", "assay_type": "in vivo, human", "conditions": "total serum HGF after ficlatuzumab administration", "in_short": "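Peripheral blood for serum total HGF was drawn before treatment and 3 h postinfusion on day 1, predose on days 2, 3, 8 and 22–28, predose and 2 h postinfusion on day 15 of cycle 1, and predose on cycle 3 day 1.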"}, "[5]": {"assay": "Ficlatuzumab antidrug antibody", "assay_type": "in vivo, human"}, "[6]": {"tested_on": "c‐Met‐positive advanced NSCLC", "conditions": "in combination with erlotinib; cited from earlier work"}, "[7]": {"conditions": "15 patients receiving monotherapy 20 mg/kg"}, "[8]": {"conditions": "ficlatuzumab 10 mg/kg, Cycle 1, day 1, n = 3"}, "[9]": {"conditions": "ficlatuzumab 20 mg/kg, Cycle 1, day 1, n = 12"}, "[10]": {"conditions": "ficlatuzumab 20 mg/kg, Cycle 4, day 1, n = 6"}}, "note": "Like-named read-outs stand apart in the source and are kept apart here.", "data": [{"compound": "COc1cc2ncnc(Nc3ccc(F)c(Cl)c3)c2cc1OCCCN1CCOCC1", "note": "[Gefitinib, gefitinib]", "values": [{"measurement": "Tmax", "setting": "[1]; Cycle 1, day 1, n = 12", "result": 5.4, "unit": "h"}, {"measurement": "Tmax", "setting": "[1]; Cycle 4, day 1, n = 6", "result": 9.9, "unit": "h"}]}, {"compound": "Ficlatuzumab: humanized IgG1κ inhibitory monoclonal antibody that binds to HGF and prevents the ligand from activating the c‐Met receptor", "values": [{"measurement": "phospho‐c‐Met and phospho‐Akt levels", "setting": "[2]", "result": "decreased"}, {"measurement": "Kd", "setting": "HGF", "result": 3, "unit": "pM"}, {"measurement": "recommended phase 2 dose (RP2D) of ficlatuzumab", "setting": "Safety and tolerability", "result": 20, "unit": "mg/kg"}, {"measurement": "TEAE fatigue", "setting": "[3]; [7]", "result": 5, "unit": "patients"}, {"measurement": "TEAE hypokalemia", "setting": "[3]; [7]", "result": 4, "unit": "patients"}, {"measurement": "TEAE nausea", "setting": "[3]; [7]", "result": 4, "unit": "patients"}, {"measurement": "TEAE peripheral edema", "setting": "[3]; [7]", "result": 8, "unit": "patients"}, {"measurement": "TEAE vomiting", "setting": "[3]; [7]", "result": 5, "unit": "patients"}, {"measurement": "tolerability of the highest administered dose", "setting": "[3]; ficlatuzumab 20 mg/kg", "result": "well tolerated without any dose‐limiting toxicities"}, {"measurement": "grade 3/4 TEAE hypokalemia", "setting": "[3]; ficlatuzumab monotherapy", "result": 4, "unit": "patients"}, {"measurement": "recommended phase 2 dose (RP2D) of ficlatuzumab", "setting": "[3]; intravenous every 2 weeks, with oral erlotinib 150 mg/day", "result": 20, "unit": "mg/kg"}, {"measurement": "mean trough level of ficlatuzumab", "setting": "[4]; beginning of cycle 4, 20 mg/kg cohort, n = 8", "result": 413.1, "unit": "µg/mL"}, {"measurement": "Ficlatuzumab drug exposure (Cmax and AUC0–last) versus dose", "setting": "[4]; cycle 1, 10 and 20 mg/kg", "result": "approximately proportional to dose"}, {"measurement": "AUC0–last (mg·h/mL), mean (SD)", "setting": "[4]; [8]", "result": "39.2 (4.5) mg·h/mL"}, {"measurement": "Cmax (μg/mL), mean (SD)", "setting": "[4]; [8]", "result": "229 (8.9) μg/mL"}, {"measurement": "t1/2 (Days), mean (SD)", "setting": "[4]; [8]", "result": "15.2 (4.7) Days"}, {"measurement": "AUC0–last (mg·h/mL), mean (SD)", "setting": "[4]; [9]", "result": "81.3 (16.5) mg·h/mL"}, {"measurement": "Cmax (μg/mL), mean (SD)", "setting": "[4]; [9]", "result": "544 (141) μg/mL"}, {"measurement": "t1/2 (Days), mean (SD)", "setting": "[4]; [9]", "result": "11.3 (3.2) Days"}, {"measurement": "AUC0–last (mg·h/mL), mean (SD)", "setting": "[4]; [10]", "result": "212 (47.3) mg·h/mL"}, {"measurement": "Cmax (μg/mL), mean (SD)", "setting": "[4]; [10]", "result": "1070 (220) μg/mL"}, {"measurement": "mean half‐life", "setting": "[4]; first dose in cycle 1, dose not stated", "result": "approximately 15 days"}, {"measurement": "tumor growth", "setting": "NSCLC xenografts", "result": "inhibits tumor growth"}, {"measurement": "highest HGF level observed", "setting": "serum HGF", "result": "≈ 14 ng/mL"}, {"measurement": "ADA result of postficlatuzumab samples", "setting": "[5]; 41 samples from 14 patients", "result": "negative"}, {"measurement": "immunogenicity", "setting": "[5]; any patients during the observation period", "result": "not immunogenic"}]}, {"compound": "onartuzumab: c‐Met‐targeted monovalent monoclonal antibody, tested in combination with erlotinib", "values": [{"measurement": "outcome of the phase 3 study", "setting": "[6]", "result": "lack of efficacy"}]}]}
